Test results published in ChEMBL document CHEMBL4765418, “Discovery of novel quinazolinone derivatives as potential anti-HBV and anti-HCC agents” (Eur J Med Chem, 2020).

Legend:
[1] = Cytotoxicity against human HepG2 2.2.15 cells assessed as reduction in cell viability measured after 72 hrs by MTT assay; assay type: cell-based
Summary of the method: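 HepG2 2.2.15 cells (HBV-producing; grown in DMEM with 10% FBS, penicillin/streptomycin and 0.38 mg/mL G418) seeded in 96-well plates and grown 24 h, then treated 72 h with compounds. Viability read by MTT absorbance at 490 nm relative to untreated cells. CC50 is the dose causing 50% cell death.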

[2] = tested on: HepG2; experiment: Antiproliferative activity against human HepG2 cells assessed as inhibition of cell proliferation after 72 hrs by MTT assay; assay type: functional, cell-based; settings: HepG2, 72 h
Summary of the method: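 Cells seeded in 96-well plates and grown 24 h to reach exponential growth, then exposed to test compounds in culture medium for 72 h. Viability read by MTT absorbance at 490 nm relative to untreated cells. IC50 is the concentration giving 50% inhibition of proliferation.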

[3] = tested on: Hepatitis B virus; experiment: Antiviral activity against HBV infected in human HepG2.2.15 cells assessed as inhibition of DNA replication supplemented with fresh medium containing compound every 2 days for 6 days by RT-PCR analysis; assay type: functional, organism-based; settings: HepG2 2.2.15
Summary of the method: (§1)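 HepG2 2.2.15 cells (2×10^5/well, 24-well) left 24 h to recover from trypsinization, then given fresh medium with compound (single-point screen at 0.8 μM), renewed every 2 days for 6 days. Intracellular HBV DNA extracted and quantified by real-time PCR. IC50 is the dose giving 50% inhibition of DNA replication, taken from dose–response.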

[4] = tested on: Hepatitis B virus; experiment: (§2) Antiviral activity against HBV infected in human HepG2.2.15 cells assessed as inhibition of DNA replication at 0.8 uM supplemented with fresh medium containing compound every 2 days for 6 days by RT-PCR analysis relative to control; assay type: functional; settings: HepG2 2.2.15, 144 h, time 6 day; summary of the method: as §1
[5] = Selectivity index, ratio of CC50 for human HepG2 2.2.15 cells to IC50 for antiviral activity against HBV infected in human HepG2.2.15 cells assessed as inhibition of DNA replication; assay type: toxicity, cell-based; settings: read-out: Ratio CC50/IC50
[6] = tested on: Hepatitis B virus; experiment: as §2, with “against lamivudine and entecavir-resistant” for “against”, “HBV harboring rtL180 M/rtM204V/rtT184L mutant” for “HBV”, “10” for “0.8”; assay type: functional; settings: HepG2 2.2.15, 144 h, time 6 day
[7] = tested on: Hepatitis B virus; experiment: Antiviral activity against HBV infected in human HepG2.2.15 cells assessed as inhibition of DNA replication at 10 uM supplemented with fresh medium containing compound every 2 days for 6 days by RT-PCR analysis relative to control; assay type: functional; settings: HepG2 2.2.15, 144 h, time 6 day
[8] = tested on: Hepatitis B virus; experiment: as §2, with “against lamivudine and entecavir-resistant” for “against”, “HBV harboring rtL180 M/rtM204V/rtT184L mutant” for “HBV”, “100” for “0.8”; assay type: functional; settings: HepG2 2.2.15, 144 h, time 6 day
[9] = tested on: Hepatitis B virus; experiment: Antiviral activity against HBV infected in human HepG2.2.15 cells assessed as inhibition of DNA replication at 100 uM supplemented with fresh medium containing compound every 2 days for 6 days by RT-PCR analysis relative to control; assay type: functional; settings: HepG2 2.2.15, 144 h, time 6 day
[10] = tested on: Hepatitis B virus; experiment: Antiviral activity against HBV infected in human HepG2.2.15 cells assessed as inhibition of HBsAg production supplemented with fresh medium containing compound every 3 days for 6 days by EIA relative to control; assay type: functional, HepG2 2.2.15; settings: time 6 day

| Compound | CC50 at 72 h [1] [µM] | IC50 [2] [µM] | IC50 [3] [nM] | inhibition at 0.8 µM [4] [%] | selectivity ratio [5] | inhibition at 10 µM [6] [%] | inhibition at 10 µM [7] [%] | inhibition at 100 µM [8] [%] | inhibition at 100 µM [9] [%] | inhibition (INH) [10] [%] |
| --- | --- | --- | --- | --- | --- | --- | --- | --- | --- | --- |
| CCN(CC)CCOc1ccc2nc(SCc3ccccc3)n(Cc3ccccc3)c(=O)c2c1 | > 10 | > 20 | 660 | 64.5 | > 15.2 |  |  |  |  |  |
| C=C1[C@H](CO)[C@@H](O)C[C@@H]1n1cnc2c(=O)[nH]c(N)nc21 [ENTECAVIR] |  |  |  |  |  | 18.9 | 96.9 |  |  |  |
| COc1ccc(C(C)=O)cc1CSc1nc2ccc(OCCCN(C)C)cc2c(=O)n1Cc1ccco1 | > 10 | 9.4 | 790 | 54.2 | > 12.7 |  |  |  |  |  |
| CCN(CC)CCOc1ccc2nc(SCc3ccccc3OC)n(Cc3ccco3)c(=O)c2c1 | > 10 | 19 | 770 | 52.6 | > 13 |  |  |  |  |  |
| COc1ccc(C(C)=O)cc1CSc1nc2ccc(OCCCN(C)C)cc2c(=O)n1Cc1cccs1 | 9.63 | 8.98 |  | 0.16 |  |  |  |  |  |  |
| COc1ccccc1CSc1nc2ccc(OCCCN(C)C)cc2c(=O)n1Cc1cccs1 | > 10 | 8.81 |  | 21.6 |  |  |  |  |  |  |
| O=c1[nH]cc(F)c(=O)[nH]1 [FLUOROURACIL] |  | 8.69 |  |  |  |  |  |  |  |  |
| CN(C)CCOc1ccc2nc(SCc3ccccc3)n(Cc3ccccc3)c(=O)c2c1 | > 10 | > 20 | 680 | 65.5 | > 14.7 |  |  |  |  |  |
| COc1ccccc1CSc1nc2ccc(OCCCN(C)C)cc2c(=O)n1Cc1ccccc1 | > 10 | 11.8 |  | 3.66 |  |  |  |  |  |  |
| CN(C)CCOc1ccc2nc(SCc3ccccc3)n(Cc3cccs3)c(=O)c2c1 | > 10 |  | 770 | 53.6 | > 13 |  |  |  |  |  |
| COc1ccc(C(C)=O)cc1CSc1nc2ccc(OCCN(C)C)cc2c(=O)n1Cc1ccccc1 | > 10 | 19 |  | 15.6 |  |  |  |  |  |  |
| Nc1ccn([C@@H]2CS[C@H](CO)O2)c(=O)n1 [LAMIVUDINE] | > 100 |  | < 100 | 84.4 | > 1000 |  |  | 15.7 | 90 | 9.09 |
